Type in all cases: functional, cell-based
For data set [1], the target named is T1, Solute carrier organic anion transporter family member 2B1 (Homo sapiens, UniProt O94956).
T1 sequence (O94956 whole entry): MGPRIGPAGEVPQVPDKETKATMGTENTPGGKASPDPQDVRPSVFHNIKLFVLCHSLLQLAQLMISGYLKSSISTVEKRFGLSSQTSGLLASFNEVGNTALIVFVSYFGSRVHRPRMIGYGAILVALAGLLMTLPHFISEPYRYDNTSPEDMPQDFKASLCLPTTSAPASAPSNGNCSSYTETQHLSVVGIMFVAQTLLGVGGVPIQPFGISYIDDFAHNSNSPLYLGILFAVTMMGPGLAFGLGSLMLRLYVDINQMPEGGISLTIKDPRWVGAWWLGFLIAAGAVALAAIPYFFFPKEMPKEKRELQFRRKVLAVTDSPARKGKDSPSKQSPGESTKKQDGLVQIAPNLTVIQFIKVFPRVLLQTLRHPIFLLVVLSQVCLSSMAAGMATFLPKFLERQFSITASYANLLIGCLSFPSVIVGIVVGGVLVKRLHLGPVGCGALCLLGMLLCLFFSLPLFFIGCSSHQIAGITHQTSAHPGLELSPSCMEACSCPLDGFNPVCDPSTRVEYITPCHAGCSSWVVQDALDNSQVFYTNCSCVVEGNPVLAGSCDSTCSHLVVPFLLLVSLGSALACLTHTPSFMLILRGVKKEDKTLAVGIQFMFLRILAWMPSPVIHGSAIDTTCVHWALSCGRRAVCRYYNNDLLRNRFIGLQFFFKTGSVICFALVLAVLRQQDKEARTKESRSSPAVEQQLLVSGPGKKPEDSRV
Nature of the data set: TP_TRANSPORTER: uptake (pH 5.0) of Lactate at a concentration of 1.91 u M in OATP-B-expressing HEK293 cells. Particulars: hek293, pH 5, 1.91 µM. The method, boiled down: (§1)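 HEK293 cells transiently transfected with pcDNA3/OATP-B (calcium phosphate) or empty vector were used 40-48 h later. Suspensions were preincubated 20 min at 37°C in HEPES saline (pH 7.4), then incubated 10 min in MES/Tris-buffered uptake medium (pH 5.0 or 7.4). Cells were separated by silicone-oil centrifugal filtration. Uptake was inulin-corrected, expressed as µL/mg protein, and mock-subtracted; n=3-4.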

Data set [2] concerns the target T1, Solute carrier organic anion transporter family member 2B1. In words: TP_TRANSPORTER: uptake (pH 7.4) of Lactate at a concentration of 1.91 u M in OATP-B-expressing HEK293 cells. Particulars: hek293, pH 7.4, 1.91 µM. The method, boiled down: as §1
Data set [3] shares this target. In words: TP_TRANSPORTER: uptake (pH 7.4) of Estradiol-17beta-D-glucuronide at a concentration of 5.72 nM in OATP-B-expressing HEK293 cells. Particulars: hek293, pH 7.4, 0.00572 µM. In short, it runs like this:
(§2)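 HEK293 cells transiently transfected with OATP-B cDNA (calcium phosphate) or vector alone (mock), used 40-48 h later as suspensions. Preincubated 20 min at 37°C in HEPES buffer pH 7.4, then incubated with radiolabeled compound in uptake medium pH 5.0 or 7.4. DHEAS was taken up for 5 min; estradiol-17ß-glucuronide for 10 min. Cells separated by silicone oil/paraffin centrifugal filtration and counted by scintillation. Uptake (µL/mg protein) corrected for [14C]inulin adsorption; mock subtracted; n=3 or 4.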

Data set [4] has the same target. In words: TP_TRANSPORTER: uptake (pH 5.0) of Estradiol-17beta-D-glucuronide at a concentration of 5.72 nM in OATP-B-expressing HEK293 cells. The settings on record: hek293, pH 5, 0.00572 µM. The method, boiled down:
as §2

For data set [5] the target is unchanged. In words: TP_TRANSPORTER: uptake (pH 5.0) of Estrone-3-sulfate at a concentration of 5.43 nM in OATP-B-expressing HEK293 cells. The settings on record: hek293, pH 5, 0.00543 µM. In short, it runs like this:
(§3)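 OATP-B- or vector-transfected HEK293 cells were harvested 40-48 h after transfection and preincubated 20 min at 37°C in pH 7.4 HEPES saline. [3H]estrone-3-sulfate uptake was run for 1 min in uptake medium at pH 5.0 or 7.4 and stopped by silicone-oil centrifugal filtration. Radioactivity was counted by scintillation, corrected for [14C]inulin adsorption and given as µL/mg protein. Mock uptake was subtracted; n=3-4.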

The target is the same in data set [6]. Nature of the data set: TP_TRANSPORTER: uptake (pH 7.4) of Estrone-3-sulfate at a concentration of 5.43 nM in OATP-B-expressing HEK293 cells. Particulars: hek293, pH 7.4, 0.00543 µM. The method, boiled down: as §3
Data set [7] shares this target. Nature of the data set: TP_TRANSPORTER: uptake (pH 7.4) of Fexofenadine at a concentration of 10 u M in OATP-B-expressing HEK293 cells. Particulars: hek293, pH 7.4, 10 µM. In short, it runs like this: (§4)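 Transiently transfected OATP-B or mock HEK293 cells were preincubated 20 min at 37°C (pH 7.4), then exposed for 30 min to uptake medium at pH 5.0 or 7.4. Pellets were collected through silicone oil, sonicated, extracted in 50% methanol, dried and quantified by HPLC (ODS column, fluorescence ex 240/em 290 nm). Results are µL/mg protein after mock subtraction; n=3-4.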

Data set [8] has the same target. Nature of the data set: TP_TRANSPORTER: uptake (pH 5.0) of Fexofenadine at a concentration of 10 u M in OATP-B-expressing HEK293 cells. Particulars: hek293, pH 5, 10 µM. In short, it runs like this:
as §4

Data set [9] has the same target. Nature of the data set: TP_TRANSPORTER: uptake (pH 7.4) of Dehydroepiandrosterone-3-sulfate at a concentration of 2.98 nM in OATP-B-expressing HEK293 cells. The settings on record: hek293, pH 7.4, 0.00298 µM. In short, it runs like this:
as §2

For data set [10] the target is unchanged. Nature of the data set: TP_TRANSPORTER: uptake (pH 5.0) of Dehydroepiandrosterone-3-sulfate at a concentration of 2.98 nM in OATP-B-expressing HEK293 cells. Particulars: hek293, pH 5, 0.00298 µM. In short, it runs like this: as §2
The target is the same in data set [11]. Nature of the data set: TP_TRANSPORTER: uptake (pH 7.4) of Pravastatin at a concentration of 14.7 u M in OATP-B-expressing HEK293 cells. The settings on record: hek293, pH 7.4, 14.7 µM. In short, it runs like this:
as §1

Data set [12] has the same target. In words: TP_TRANSPORTER: uptake (pH 5.0) of Pravastatin at a concentration of 14.7 u M in OATP-B-expressing HEK293 cells. The settings on record: hek293, pH 5, 14.7 µM. The method, boiled down:
as §1

Substrate in data set [13]: C[C@]12CC[C@@H]3c4ccc(OS(=O)(=O)O)cc4CC[C@H]3[C@@H]1CCC2=O
Nature of the data set: TP_TRANSPORTER: uptake (pH 7.4) in OATP-B-expressing HEK293 cells. In short, it runs like this:
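OATP-B- or mock-transfected HEK293 suspensions. Preincubated 20 min at 37°C at pH 7.4, then substrate uptake in medium at pH 7.4 (Tris-adjusted). Uptake was separated by centrifugal filtration through oil and measured by scintillation, or by HPLC-fluorescence for fexofenadine. Expressed as cell-to-medium ratio (µL/mg protein), corrected by [14C]inulin space; OATP-B-specific = transfected minus mock; n=3 or 4.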

Substrate in data set [14]: C[C@]12CC[C@@H]3c4ccc(OS(=O)(=O)O)cc4CC[C@H]3[C@@H]1CCC2=O
In words: (§5) TP_TRANSPORTER: uptake (pH 5.0) in OATP-B-expressing HEK293 cells.

Substrate in data set [15]: CC[C@H](C)C(=O)O[C@H]1C[C@H](O)C=C2C=C[C@H](C)[C@H](CC[C@@H](O)C[C@@H](O)CC(=O)O)[C@H]21
Described as §5.

The source of these data is ChEMBL document CHEMBL2073884, “Functional characterization of pH-sensitive organic anion transporting polypeptide OATP-B in human” (J Pharmacol Exp Ther, 2004).

One may read the Km as the substrate concentration at which the rate is half of its maximum.

`C[C@@H](O)C(=O)O` [D-LACTIC ACID]: the Activity result in data set [1] and in data set [2] was “is not a substrate [-]” each time.

`C[C@]12CC[C@@H]3c4ccc(O)cc4CC[C@H]3[C@@H]1CC[C@@H]2O[C@@H]1O[C@H](C(=O)O)[C@@H](O)[C@H](O)[C@H]1O` [ESTRADIOL 17B GLUCURONIDE]: the Activity result in [3] and in data set [4] was “is not a substrate [-]” each time.

As for `C[C@]12CC[C@@H]3c4ccc(OS(=O)(=O)O)cc4CC[C@H]3[C@@H]1CCC2=O` [ESTRONE SULFURIC ACID], the Activity result in [5] and in data set [6] was “substrate [+]” throughout.

In the case of `CC(C)(C(=O)O)c1ccc(C(O)CCCN2CCC(C(O)(c3ccccc3)c3ccccc3)CC2)cc1` (stereo not given) [FEXOFENADINE], the Activity entry in data set [7] and in data set [8] was “substrate [+]” in each case.

Regarding `C[C@]12CC[C@H](OS(=O)(=O)O)CC1=CC[C@@H]1[C@@H]2CC[C@]2(C)C(=O)CC[C@@H]12` [PRASTERONE SULFURIC ACID], the Activity result in [9] and in data set [10] was “substrate [+]” each time.

Regarding `CC[C@H](C)C(=O)O[C@H]1C[C@H](O)C=C2C=C[C@H](C)[C@H](CC[C@@H](O)C[C@@H](O)CC(=O)O)[C@H]21` [PRAVASTATIN], the Activity result is “is not a substrate [-]” in data set [11] and “substrate [+]” in data set [12].

B1: Solute carrier organic anion transporter family member 2B1 (Homo sapiens) (protein)
chain: MGPRIGPAGEVPQVPDKETKATMGTENTPGGKASPDPQDVRPSVFHNIKLFVLCHSLLQLAQLMISGYLKSSISTVEKRFGLSSQTSGLLASFNEVGNTALIVFVSYFGSRVHRPRMIGYGAILVALAGLLMTLPHFISEPYRYDNTSPEDMPQDFKASLCLPTTSAPASAPSNGNCSSYTETQHLSVVGIMFVAQTLLGVGGVPIQPFGISYIDDFAHNSNSPLYLGILFAVTMMGPGLAFGLGSLMLRLYVDINQMPEGGISLTIKDPRWVGAWWLGFLIAAGAVALAAIPYFFFPKEMPKEKRELQFRRKVLAVTDSPARKGKDSPSKQSPGESTKKQDGLVQIAPNLTVIQFIKVFPRVLLQTLRHPIFLLVVLSQVCLSSMAAGMATFLPKFLERQFSITASYANLLIGCLSFPSVIVGIVVGGVLVKRLHLGPVGCGALCLLGMLLCLFFSLPLFFIGCSSHQIAGITHQTSAHPGLELSPSCMEACSCPLDGFNPVCDPSTRVEYITPCHAGCSSWVVQDALDNSQVFYTNCSCVVEGNPVLAGSCDSTCSHLVVPFLLLVSLGSALACLTHTPSFMLILRGVKKEDKTLAVGIQFMFLRILAWMPSPVIHGSAIDTTCVHWALSCGRRAVCRYYNNDLLRNRFIGLQFFFKTGSVICFALVLAVLRQQDKEARTKESRSSPAVEQQLLVSGPGKKPEDSRV
In the case of B1, the figures for the Michaelis-Menten constant (Km) in data set [13], in data set [14] and in data set [15] were 8.09 µM, 13.1 µM and 2250 µM, respectively.
